# TRPC6 inh – mouse TRPC6 channel inhibitors, primary screen, cell-based, HEK293, membrane potential dye. Short transient receptor potential channel 6 (Mus musculus), Q61143. ACh-evoked depolarization; hits give low values. B-score at 10 µM. 1.1% of 310,000 active;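 active = B-score under library mean minus 3 SD, initial fluorescence not abnormally high, positive integrated signal ratio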;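 note: B-score derived from integrated fluorescence ratio over the kinetic read; more negative B-score means stronger inhibition of depolarization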
# TRPC4 inh – inhibitors of mouse TRPC4 channel, primary screen, Fluo4 calcium, HEK293 TRPC4beta/mu-opioid cells. DAMGO-evoked Fluo4 calcium flux; hits give low values. B-score at 10 µM. 0.39% of 300,000 active. AID 2247, 2010;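 active = B-score over 3 SD under the library average, no early fluorescence shift, positive overall ratio signal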
# Target sequence (Q9QUQ5 whole entry, looked up): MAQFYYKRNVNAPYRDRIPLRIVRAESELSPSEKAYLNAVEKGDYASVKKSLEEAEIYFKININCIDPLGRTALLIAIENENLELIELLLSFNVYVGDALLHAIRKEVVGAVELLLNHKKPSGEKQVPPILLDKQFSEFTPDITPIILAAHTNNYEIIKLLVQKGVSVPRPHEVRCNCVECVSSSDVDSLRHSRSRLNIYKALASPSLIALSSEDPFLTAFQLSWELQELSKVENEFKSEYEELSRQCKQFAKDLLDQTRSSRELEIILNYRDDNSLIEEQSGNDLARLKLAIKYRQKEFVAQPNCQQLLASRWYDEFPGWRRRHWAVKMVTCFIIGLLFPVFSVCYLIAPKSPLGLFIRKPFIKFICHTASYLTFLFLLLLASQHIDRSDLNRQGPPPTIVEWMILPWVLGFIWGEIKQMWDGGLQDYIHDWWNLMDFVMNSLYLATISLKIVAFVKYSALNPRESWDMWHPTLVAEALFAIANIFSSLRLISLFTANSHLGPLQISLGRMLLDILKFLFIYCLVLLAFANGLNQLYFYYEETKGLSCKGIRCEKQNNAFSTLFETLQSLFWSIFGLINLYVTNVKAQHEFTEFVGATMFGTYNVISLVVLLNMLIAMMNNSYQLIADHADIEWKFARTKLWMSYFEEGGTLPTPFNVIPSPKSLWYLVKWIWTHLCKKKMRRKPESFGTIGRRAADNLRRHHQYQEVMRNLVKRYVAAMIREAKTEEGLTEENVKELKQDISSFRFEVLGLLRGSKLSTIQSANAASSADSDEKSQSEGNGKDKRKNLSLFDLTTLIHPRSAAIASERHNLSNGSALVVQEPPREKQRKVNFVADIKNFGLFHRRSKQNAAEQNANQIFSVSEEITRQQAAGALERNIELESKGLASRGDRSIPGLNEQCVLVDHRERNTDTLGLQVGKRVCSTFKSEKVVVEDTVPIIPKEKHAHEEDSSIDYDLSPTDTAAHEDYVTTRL
#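 Test system – stable TRPC4beta/mu-opioid receptor HEK293 cells · Probe or stimulus – DAMGO, a submaximal dose followed by a maximal one · Dosing – one concentration per compound · Signal – Fluo4 calcium fluorescence by kinetic imaging, 5 s 1 Hz baseline · Evaluation – per-well B score of integrated baseline-normalized Fluo4 ratio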
# TRPC4 act – activators of mouse TRPC4 channel, primary screen, Fluo4 calcium, HEK293 TRPC4beta/mu-opioid cells; Fluo4 calcium fluorescence; hits give high values; Short transient receptor potential channel 4 (Mus musculus), Q9QUQ5; B-score at 10 µM; 0.49% of 310,000 active;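 active = B-score above 5 SD of library B-scores, and initial fluorescence ratio not above library mean plus 5 SD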;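 note: positive B-score marks a calcium rise read as TRPC4 activation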
#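 Test system: HEK293 cells stably co-expressing mouse TRPC4beta and mu-opioid receptor | Schedule: Fluo4 dye loading 45 min at room temperature, 110 s recording | Measured by: Kinetic Fluo4 calcium fluorescence, 5 s baseline at 1 Hz | Evaluation: B score of integrated ratio | Controls: Buffer (low) and maximal DAMGO (high)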
# TRPC6 activator – mouse TRPC6 channel activators, primary screen, cell-based, HEK293, membrane potential dye; AID 2550, 2010; 0.13% of 310,000 active; B-score at 10 µM; HEK293-TRPC6 membrane potential dye fluorescence; hits give high values; Short transient receptor potential channel 6 (Mus musculus), Q61143;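 active = B-score of the integrated fluorescence ratio above library mean plus 3 SD, and starting fluorescence ratio within library mean plus 5 SD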;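 note: higher score means more depolarization so channel activation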
# TRPC4 PAM – positive allosteric modulators of TRPC4, primary screen, cell-based, mouse TRPC4beta, HEK293 mu-opioid, Fluo-4 calcium; Short transient receptor potential channel 4 (Mus musculus), Q9QUQ5; DAMGO EC20, Fluo-4 Ca2+ flux; hits give high values; B-score at 10 µM; 0.42% of 310,000 active; AID 2227, 2009;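 active = B-score of calcium response area above 5 SD of library B-scores, with initial fluorescence ratio within 5 SD of library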
# A number is an active result; n = inactive. Sampled rows, rich in hits. Any-hit rate of the full collection: about 2.3%.
SMILES,TRPC6 inh,TRPC4 inh,TRPC4 act,TRPC6 activator,TRPC4 PAM
COc1ccc2nc3cc(Cl)ccc3c(Nc3cc(CN4CCCC4)c(O)c(CN4CCCC4)c3)c2n1,-6.6,n,n,n,n
Cc1ccccc1-c1nc(CS(=O)(=O)CC(=O)NCCCN2CCOCC2)c(C)o1,n,n,n,n,n
O=C(COc1ccc([N+](=O)[O-])cc1)NCCC1=CCCCC1,n,n,n,n,n
Cc1ccc(S(=O)(=O)NC(=O)N2CCN(Cc3c(F)cccc3Cl)CC2)cc1,n,n,n,n,21
O=C(c1cc2cc(Br)cc(Br)c2oc1=O)N1CCCC1,n,n,n,n,17
C/C(=N\NC(=O)c1ccn(C)n1)c1cccc(NC(=O)c2ccc(C)s2)c1,n,n,n,n,n
O=C(CN1CCN(Cc2ccc(Cl)cc2)C1=O)NCCCN1CCOCC1,n,n,n,n,n
COc1ccc(NC(=O)CN(C)C(=O)CCCN2C(=O)c3cccc4cccc(c34)C2=O)cc1,n,n,n,n,n
Cc1cc(OC(=O)c2ccc(C)c(C)c2)c([N+](=O)[O-])c(=O)[nH]1,n,n,n,n,n
CCN(c1ccccc1)S(=O)(=O)c1ccc(C(=O)N(CCCN(C)C)c2nc3cc4c(cc3s2)OCO4)cc1,n,n,168,n,n
COc1ccc(NC(=O)C2CCN(S(=O)(=O)c3ccc(OC)c(OC)c3)CC2)cc1,n,n,n,n,n
O=C(O)CCCN1C(=O)/C(=C\c2ccc(-c3nc4ccccc4s3)o2)SC1=S,n,n,n,n,19
O=C(C[N+]1(CC#Cc2ccccc2)CCCCC1)c1ccc(Cl)cc1,n,-6,n,n,n
NC(=Nc1ccccc1)Nc1ccccc1,n,n,134,n,n
COc1ccc(C2Nc3ccccc3C(=O)N2Cc2ccco2)cc1COc1ccc(NC(C)=O)cc1 (stereo not given),n,n,110,n,n
CCCN(CCC)CCCNC(=O)c1ccc(CS(=O)(=O)c2c(Cl)cccc2Cl)o1,n,n,79,n,n
Oc1cccc(/C=N/NC(=S)Nc2cccnc2)c1O,n,n,50,n,n
Cc1nc2cc(CO)ccc2n1C,n,n,n,n,n
Nc1ccc(C(=O)N/N=C/c2cn(Cc3ccccc3F)c3ccccc23)cc1,n,n,n,n,11
CCCCCCCCCCCC(=O)NC(C(=O)O)C(O)c1ccccc1 (stereo not given),n,-6,n,n,n
CCCCNC(=O)NC1(C(F)(F)F)Oc2ccccc2O1,n,n,n,n,n
CCOC(=O)N1CCN(CC(O)COc2c(C)cccc2C)CC1 (stereo not given),n,n,n,n,n
CN1CCN(CCC(=O)N2c3ccccc3Sc3ccc(Cl)cc32)CC1,n,n,n,n,n
CN(Cc1ccccc1)Cc1nc2c(c(=O)n(C)c(=O)n2C)n1CCCc1ccccc1,n,n,n,n,37
CSCc1c(C(=O)Nc2ccc3c(c2)OCO3)oc2ccccc12,n,n,n,n,n
SMILES,TRPC6 inh,TRPC4 inh,TRPC4 act,TRPC6 activator,TRPC4 PAM
O=C(O)c1cc(NC(=O)c2ccco2)cc(NC(=O)c2ccco2)c1,n,n,n,n,n
Cc1ccc(C)c(N(CC(=O)NC2CCCC2)C(=O)c2oc(C(C)(C)C)cc2C)c1,n,n,n,n,n
CC1CC(C)CN(CCCNS(=O)(=O)c2ccc3c(c2)CCN3C(=O)C2CC2)C1 (stereo not given),n,n,66,n,n
CC(C)(CSc1ccccn1)NS(=O)(=O)c1ccc(Cl)cc1,n,n,n,n,10
CCCCCC(=O)NNC(=S)NC(=O)c1ccccc1[N+](=O)[O-],n,n,n,n,n
COc1ccc(NC(=O)CN(C)CC(=O)Nc2ccc3c(c2)CCC3)cc1,n,n,n,n,n
O=C(O)CCn1cc(/C=C2\NC(=S)N(c3ccccc3)C2=O)c(-c2ccc(Br)cc2)n1,n,n,n,n,n
Cc1ccc2nc(N(CCCN(C)C)C(=O)c3ccc(S(=O)(=O)N4CCc5ccccc5C4)cc3)sc2c1,n,n,129,n,n
COc1cc(=O)n2c(-c3ccccc3)csc2n1,n,-7,n,n,n
O=C(O)C1Cc2c([nH]c3ccccc23)C(c2ccc3c(c2)OCO3)N1 (stereo not given),n,n,n,n,n
CN(C)CCCN(C(=O)c1ccc(S(=O)(=O)N(C)Cc2ccccc2)cc1)c1nc2cc3c(cc2s1)OCO3,n,n,48,n,n
CCOC(=O)C1(CCOc2ccccc2)CCN(Cc2cccs2)CC1,n,-5,n,n,n
CCN1CCN(c2c(Cl)cccc2NC(=O)c2ccc([N+](=O)[O-])o2)CC1,-8.7,n,n,n,n
COC(=O)C1=CN(c2ccc(OC)cc2)C=C(C(=O)OC)C1c1cc(OC)c(OC)cc1OC,n,n,n,n,n
COc1ccc(CNCc2cc3c(cc2[N+](=O)[O-])OCO3)cc1,-5.26,n,n,n,n
CCn1c(C2CC(=O)N(Cc3ccccc3)C2)nc2ccccc21 (stereo not given),n,n,n,n,16
CCC(C)(C)c1ccc(OCCCC[n+]2cccc(C)c2C)c(C(C)(C)CC)c1,-5.27,n,n,n,n
Cc1ccc(/C=C2\SC(=S)N(CCCC(=O)Nc3ccccc3C(=O)O)C2=O)cc1,n,n,n,n,n
OC(CC#CCN1CCCCC1)(c1ccccc1)c1ccccc1,n,n,n,n,n
c1ccc(-c2cnc(SCCN3CCOCC3)n2CC2CCCO2)cc1 (stereo not given),n,-5,n,n,n
COc1ccc(CCn2cc(C#N)c(=O)[nH]c2=O)cc1OC,n,n,n,n,n
CCn1cc(CN2CCC(C(=O)Nc3ccc(Oc4ccccc4)nc3)CC2)cn1,n,n,n,n,n
COc1cc(CCC(=O)NCc2ccc(F)cc2)cc(OC)c1OC,n,n,n,n,n
COc1ccc(CCN2CCCC(CN(C)C(=O)c3ccoc3)C2)cc1 (stereo not given),n,n,n,n,19
COc1ccc(CCNC2CCC(c3ccccc3)CC2)cc1 (stereo not given),n,n,104,n,n
SMILES,TRPC6 inh,TRPC4 inh,TRPC4 act,TRPC6 activator,TRPC4 PAM
CCN(CC)CCN(C(=O)c1ccc2c(c1)CCCC2)c1nc2ccc(F)cc2s1,n,n,n,n,n
Cc1ccc(C)c(S(=O)(=O)N2CC(=O)N(CCc3ccccc3)C(=O)C2)c1,n,n,n,n,n
Cc1cccc(N2CCN(CC(=O)Nc3nccs3)CC2)c1C,-5.58,n,n,12.8,n
CCCCCCCCCC(=O)N[C@H](CN1CCOCC1)[C@H](O)c1ccccc1,n,n,n,n,n
NNc1ccc(Cc2ccc(Cl)cc2Cl)nn1,n,n,n,n,15
C=CCn1c(SCC(=O)N2CCCCC2)nnc1-c1ccncc1,n,n,75,n,n
CC1CCN(CCCNC(=O)c2nn(C)c3c2CS(=O)(=O)c2ccccc2-3)CC1,n,n,n,n,n

# Screening results as filed in PubChem.
